Bioassay records deposited in PubChem by The Scripps Research Institute Molecular Screening Center.
Rows were chosen to be rich in hits. Some 2.6% of all compounds tested hit in one or more screens of this group.
SIAE inh = human SIAE inhibitors, primary screen, biochemical, fluorescence polarization, FP-Rh probe, 1536-well HTS | AID 1053197, 2014 | 370,000 compounds, 0.69% hits | Sialate O-acetylesterase (Homo sapiens), Q9HAT2 | inhibition, % at 9.66 µM | SIAE FP-Rh probe binding;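 active = inhibition above a cutoff: mean of compounds within the control limits plus 3 SD of those, cut at about 17% in these data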
HTRA1 inh = HTRA1 serine protease inhibitors, primary screen, biochemical, fluorescence polarization, HTS; 340,000 compounds, 0.5% hits; inhibition, % at 5.96 µM; Q92743; recombinant HTRA1, FP-rhodamine activity-based probe; in the data active = inhibition above about 36%
Target sequence (Q92743 whole entry, looked up): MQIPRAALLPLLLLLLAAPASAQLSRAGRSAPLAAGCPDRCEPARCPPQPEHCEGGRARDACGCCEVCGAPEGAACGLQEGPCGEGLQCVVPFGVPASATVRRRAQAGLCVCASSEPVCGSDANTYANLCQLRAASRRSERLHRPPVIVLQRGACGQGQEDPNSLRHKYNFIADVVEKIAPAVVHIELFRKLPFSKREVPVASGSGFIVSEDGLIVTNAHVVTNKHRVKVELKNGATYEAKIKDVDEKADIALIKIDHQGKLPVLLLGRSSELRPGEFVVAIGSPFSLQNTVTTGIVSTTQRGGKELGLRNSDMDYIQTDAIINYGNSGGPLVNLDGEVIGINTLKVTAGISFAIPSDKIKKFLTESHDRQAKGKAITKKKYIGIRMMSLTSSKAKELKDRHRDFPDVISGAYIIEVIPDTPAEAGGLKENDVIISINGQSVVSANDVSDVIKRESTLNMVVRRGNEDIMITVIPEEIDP
PRMT1 FP inh = PRMT1 methyltransferase inhibitors, primary screen, biochemical, fluorescence polarization; recombinant PRMT1, activity-based probe fluorescence polarization; inhibition, % at 2.79 µM; Protein arginine N-methyltransferase 1 (Homo sapiens), Q99873; 370,000 compounds, 1.3% hits;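 active = inhibition above about 21% made by adding two undisclosed values, limit read from the data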
TCR CD3 inh = inhibitors of human TCR-CD3 interaction, primary screen, biochemical, fluorescence, TAMRA-labeled TCR probe; AID 651800, 2012; inhibition, % at 9.4 µM; 360,000 compounds, 0.37% hits; in the data active = inhibition above about 19%;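 note: recombinant mutant TCR 2C K166C tagged with TAMRA read by polarization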
mABHD4 FP = ABHD4 inhibitors, primary screen, biochemical, fluorescence polarization, mouse; (Lyso)-N-acylphosphatidylethanolamine lipase (Mus musculus), Q8VD66; purified mABHD4, FP-Rh probe fluorescence polarization; inhibition, % at 8.92 µM; 370,000 compounds, 0.54% hits; AID 720543, 2013;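 active = inhibition exceeding the mean over every tested compound plus 3 SD, cut at about 30% in these data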
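System: mouse ABHD4 enzyme, wild type / Medium: HEPES pH 7.0, NaCl, Pluronic buffer / Reagent: FP-Rh activity-based fluorescent probe / Control set: S159A mutant high control, sample median low control / Detection: fluorescence polarization with parallel and perpendicular emission, 525/598 nm / Schedule: 45 min + 60 min at 25 °C / Compound dosing: 8.92 µM, single dose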
PRMT1 confirm = PRMT1 methyltransferase inhibitors, confirmation, biochemical, fluorescence polarization, triplicate; inhibition, % at 2.79 µM; shares compounds with PRMT1 FP inh; 3,300 compounds, 42% hits; AID 687036, 2013; recombinant His-PRMT1, activity-based probe fluorescence polarization;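 active = mean inhibition across replicates above the hit cutoff derived for the earlier primary screen, cut at about 22% in these data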
Hits are given with their value.

Cc1cccc(C)c1NC(=O)CN(C)C(=O)c1cc([N+](=O)[O-])ccc1N1CCOCC1 was read as SIAE inh inactive, HTRA1 inh inactive, PRMT1 FP inh inactive, TCR CD3 inh inactive and mABHD4 FP inactive.
For Nc1c(C(=O)NC2CCCC2)sc2nc(-c3cccs3)ccc12 the results were SIAE inh inactive, HTRA1 inh inactive, PRMT1 FP inh 53.4, TCR CD3 inh inactive, mABHD4 FP inactive and PRMT1 confirm inactive.
For CN1Cc2c(N3CCOCC3)nc3sc(C(=O)c4ccc(Br)cc4)c(N)c3c2CC1(C)C the results were SIAE inh inactive, PRMT1 FP inh inactive, TCR CD3 inh inactive and mABHD4 FP inactive.
COCCN1C(=O)CSCC1(C)C(=O)Nc1ccc2c(c1)OCCO2 (stereo unspecified) was read as SIAE inh inactive, PRMT1 FP inh inactive, TCR CD3 inh inactive and mABHD4 FP inactive.
Screening CN1/C(=C/C(=O)C2CCC2)Sc2ccccc21 returned SIAE inh inactive, HTRA1 inh inactive, PRMT1 FP inh 63, TCR CD3 inh inactive, mABHD4 FP inactive and PRMT1 confirm inactive.
CC(=O)OCCNc1cc(Sc2nc3ccccc3[nH]2)c2nonc2c1[N+](=O)[O-] was read as SIAE inh inactive, HTRA1 inh inactive, PRMT1 FP inh 91.6, TCR CD3 inh inactive, mABHD4 FP inactive and PRMT1 confirm 52.5.
For O=C(NN1C(=O)C2C3C=CC(O3)C2C1=O)c1cccc(Br)c1 (stereo unspecified) the results were SIAE inh inactive, HTRA1 inh inactive, PRMT1 FP inh 40, TCR CD3 inh inactive, mABHD4 FP inactive and PRMT1 confirm inactive.
Screening Cc1cc(SCNC(=O)c2ccccc2)ncn1 returned SIAE inh inactive, HTRA1 inh inactive, PRMT1 FP inh 71.5, TCR CD3 inh inactive, mABHD4 FP inactive and PRMT1 confirm inactive.
For COc1ccc(NC(=O)C2CC(=O)n3cnnc3S2)cc1 (stereo unspecified) the results were SIAE inh inactive, HTRA1 inh inactive, PRMT1 FP inh 74, TCR CD3 inh inactive, mABHD4 FP inactive and PRMT1 confirm 79.
`C[C@@H]1Cn2cnc(C(=O)N(C)Cc3ccccc3)c2C(=O)N1` gave SIAE inh inactive, PRMT1 FP inh inactive, TCR CD3 inh inactive and mABHD4 FP inactive.
For COCc1cc(=O)n2[nH]c(N)nc2n1 the results were SIAE inh inactive, HTRA1 inh inactive, PRMT1 FP inh inactive, TCR CD3 inh inactive and mABHD4 FP inactive.
For Cc1cc(=O)[nH]c(SCc2nnnn2-c2ccc(Cl)cc2)n1 the results were SIAE inh inactive, HTRA1 inh inactive, PRMT1 FP inh 37, TCR CD3 inh inactive, mABHD4 FP inactive and PRMT1 confirm 55.
Screening Nc1c(S(=O)(=O)c2ccccc2)c2nc3ccccc3nc2n1Cc1ccco1 returned SIAE inh inactive, HTRA1 inh inactive, PRMT1 FP inh 32.6, TCR CD3 inh inactive, mABHD4 FP inactive and PRMT1 confirm inactive.
`FC(F)(F)c1nc2ccccc2nc1N/N=C\c1ccccc1` gave SIAE inh inactive, HTRA1 inh inactive, PRMT1 FP inh 25, TCR CD3 inh inactive, mABHD4 FP inactive and PRMT1 confirm inactive.
`Cc1cc(C)cc(N2C(=O)C=CC2=O)c1` gave SIAE inh inactive, HTRA1 inh inactive, PRMT1 FP inh 80, TCR CD3 inh inactive, mABHD4 FP inactive and PRMT1 confirm 96.
`CN1C(C(=O)NCc2ccco2)=CC(c2ccc(F)cc2)=NS1(=O)=O` gave SIAE inh inactive, HTRA1 inh inactive, PRMT1 FP inh inactive, TCR CD3 inh inactive and mABHD4 FP inactive.
`Cc1cc(C)c[n+](-c2[nH]c(=O)sc2/C=N/NC([S-])=Nc2ccccc2)c1` gave SIAE inh inactive, HTRA1 inh inactive, PRMT1 FP inh 48, TCR CD3 inh inactive, mABHD4 FP inactive and PRMT1 confirm 31.
Screening CCN1C(=O)CC(SC2CC(=O)N(CC)C2=O)C1=O (stereo unspecified) returned SIAE inh inactive, HTRA1 inh inactive, PRMT1 FP inh 33.0, TCR CD3 inh inactive, mABHD4 FP inactive and PRMT1 confirm 26.6.
For O=C(CNC(=O)c1ccccc1)Sc1ccccc1 the results were SIAE inh inactive, HTRA1 inh inactive, PRMT1 FP inh 49.2, TCR CD3 inh inactive, mABHD4 FP inactive and PRMT1 confirm 75.9.
Screening C=CCN1C(=O)C(CC(=O)O)S/C1=N/N=C/c1ccc(N(CC)CC)cc1 (stereo unspecified) returned SIAE inh inactive, HTRA1 inh inactive, PRMT1 FP inh inactive, TCR CD3 inh inactive and mABHD4 FP inactive.
For CCc1ccc[n+](-c2[nH]c(=O)sc2/C=N/NC([S-])=Nc2ccccc2)c1 the results were SIAE inh inactive, HTRA1 inh inactive, PRMT1 FP inh 87, TCR CD3 inh inactive, mABHD4 FP inactive and PRMT1 confirm 40.
CN1/C(=C/C(=O)c2cccs2)Sc2ccccc21 was read as SIAE inh inactive, HTRA1 inh inactive, PRMT1 FP inh 25, TCR CD3 inh inactive, mABHD4 FP inactive and PRMT1 confirm inactive.
CCC1Cc2[nH]c(=S)[nH]c(=O)c2C(c2ccc(Cl)cc2)O1 (stereo unspecified) was read as SIAE inh inactive, PRMT1 FP inh inactive, TCR CD3 inh inactive and mABHD4 FP inactive.
`CCCn1nnnc1COc1ccc(C(N)=O)cc1` gave SIAE inh inactive, HTRA1 inh inactive, PRMT1 FP inh inactive, TCR CD3 inh inactive and mABHD4 FP inactive.
`CCN1CCSc2ccc(C(=O)NCc3ccccc3F)cc21` gave SIAE inh inactive, HTRA1 inh inactive, PRMT1 FP inh 51.9, TCR CD3 inh inactive, mABHD4 FP inactive and PRMT1 confirm inactive.
Screening CC1=CN2C(=NC(=O)CC2(C)C(=O)N(CC(=O)NC2CCCC2)Cc2ccc(Cl)cc2)C=C1 (stereo unspecified) returned SIAE inh inactive, HTRA1 inh inactive, PRMT1 FP inh inactive, TCR CD3 inh inactive and mABHD4 FP inactive.
`CCOc1ccc(CCNC(=O)C2CCCN(c3ncnc4c3nc3n4CCCCC3)C2)cc1` (stereo unspecified) gave SIAE inh inactive, HTRA1 inh inactive, PRMT1 FP inh inactive, TCR CD3 inh inactive and mABHD4 FP inactive.
NS(=O)(=O)c1ccc(NC(=O)/C=C/c2ccco2)cc1 was read as SIAE inh inactive, HTRA1 inh inactive, PRMT1 FP inh inactive, TCR CD3 inh inactive and mABHD4 FP inactive.
For Cc1ccc(S(=O)(=O)N2CCN(C(=O)c3ccnn3C)CC2)cc1C the results were HTRA1 inh inactive.
